In assay [1] the test system is Platelet. The assay is described as follows: Inhibition of ADP-induced platelet aggregation in human platelet rich plasma incubated 1 min prior ADP induction measured after 3 mins by Born's method using aggregometer. Conditions: for IC50: Homo sapiens, Platelet, Plasma. The assay is classed as functional, cell-free. Put shortly:
(§1)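 Citrated (3.8% sodium citrate, 1:9) venous blood from healthy donors free of aspirin/NSAIDs for at least 14 days. PRP prepared by centrifugation, with PPP as the baseline blank. Compound in DMSO (below 0.5% final) added to 500 µL PRP 1 min before 10 µM ADP (final), at 37 °C. Aggregation is the maximum tracing height over at least 3 min, expressed as % inhibition versus vehicle. IC50 comes from non-linear regression, mean ± S.E.M., n = 3.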

In assay [2] the test system is Platelet. Put plainly: Inhibition of ADP-induced platelet aggregation in human platelet rich plasma. The assay is classed as functional, cell-free. Put shortly:
as §1

In assay [3] the test system is Platelet. Put plainly: Inhibition of ADP-induced platelet aggregation in human platelet rich plasma assessed as platelet aggregation at 300 uM incubated 1 min prior ADP induction measured after 3 mins by Born's method using aggregometry relative to control. The assay is classed as functional. Also on record: scale not given: the % may be the effect or the level left. Put shortly:
(§2)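 Human citrated PRP from drug-free healthy donors, with PPP as the blank, in an aggregometer at 37 °C. Compound added at 300 µM final in DMSO (below 0.5%) for 1 min, then 10 µM ADP final. Maximum aggregation tracing height read over at least 3 min and compared with the DMSO vehicle control.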

Assay [4] relates to Platelet. The assay is described as follows: Inhibition of ADP-induced platelet aggregation in human platelet rich plasma at 300 uM incubated 1 min prior ADP induction measured after 3 mins by Born's method using aggregometer relative to control. The format is functional. An outline of the steps:
as §2

For assay [5], the system named is Platelet. The assay is described as follows: Inhibition of arachidonic acid-induced platelet aggregation in human platelet rich plasma incubated 1 min prior arachidonic acid induction measured after 3 mins by Born's method using aggregometer. The assay is classed as functional, cell-free. Conditions: for IC50: Homo sapiens, Platelet, Plasma. An outline of the steps: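 Citrated PRP from healthy volunteers free of aspirin/NSAIDs for at least 14 days, with PPP as the baseline blank. Compound in DMSO (below 0.5% final) preincubated 1 min in 500 µL PRP at 37 °C, then 0.5 mM arachidonic acid (final) added. Maximum aggregation height over at least 3 min gives % inhibition versus vehicle. IC50 by non-linear regression, mean ± S.E.M. of 3 experiments.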

With `CCCSc1nc(NCCc2ccc(OC)cc2)c2ncn([C@@H]3O[C@H](CO)[C@@H](O)[C@H]3O)c2n1`, the “inhibition (INH)” value with Platelet [1] is >50%.

Regarding `CCCSc1nc(NC2CCCCC2)c2ncn([C@@H]3O[C@H](CO)[C@@H](O)[C@H]3O)c2n1`, in the assay with Platelet [1], the “inhibition (INH)” value is >50%.

As to `CSCCNc1nc(SCCC(F)(F)F)nc2c1ncn2[C@@H]1O[C@H](COP(=O)(O)OP(=O)(O)C(Cl)(Cl)P(=O)(O)O)[C@@H](O)[C@H]1O` [CANGRELOR TETRASODIUM], half-maximal inhibition in the assay with Platelet [2] (IC50) required 0.0004 µM.

For `CCCCSc1nc(NC2CCCCC2)c2ncn([C@@H]3O[C@H](CO)[C@@H](O)[C@H]3O)c2n1`, in the assay on Platelet [1], the “inhibition (INH)” value was >50% and half-maximal inhibition (IC50) required 83 µM.

As to `CCSc1nc(NCc2ccccc2)c2ncn([C@@H]3O[C@H](CO)[C@@H](O)[C@H]3O)c2n1`, the “inhibition (INH)” value in the assay with Platelet [1] is reported as >50%.

Turning to `CCCCSc1nc(NCCc2ccc(OC)cc2)c2ncn([C@@H]3O[C@H](CO)[C@@H](O)[C@H]3O)c2n1`, in the assay on Platelet [1], the “inhibition (INH)” value is recorded as >50% and the IC50 was found to be 93 µM.

`CCCCCCNc1nc(SCC)nc2c1ncn2[C@@H]1O[C@H](CO)[C@@H](O)[C@H]1O`: the Activity with Platelet [3] is 57%. Also, the inhibition at 300 µM with Platelet [4] is < 50%.

For the molecule `CCCSc1nc(NCc2ccc(OC)cc2)c2ncn([C@@H]3O[C@H](CO)[C@@H](O)[C@H]3O)c2n1`, the “inhibition (INH)” value with Platelet [1] was >50%.

Regarding `CCSc1nc(NCCc2ccccc2)c2ncn([C@@H]3O[C@H](CO)[C@@H](O)[C@H]3O)c2n1`, in the assay on Platelet [1], the “inhibition (INH)” value was >50% and the IC50 amounted to 29 µM. Moreover, in the assay on Platelet [5], the “inhibition (INH)” value is reported as >50% and the IC50 amounted to 30 µM.

As to `OC[C@H]1O[C@@H](n2cnc3c(NCCc4ccccc4)nc(SCc4ccccc4)nc32)[C@H](O)[C@@H]1O`, the Activity in the assay on Platelet [3] worked out at 57%. Besides, the inhibition at 300 µM in the assay with Platelet [4] is < 50%.

Turning to `CCCCSc1nc(NCc2ccccc2)c2ncn([C@@H]3O[C@H](CO)[C@@H](O)[C@H]3O)c2n1`, in the assay on Platelet [1], the “inhibition (INH)” value is >50%.

Regarding `CCCCCCNc1nc(SCCCC)nc2c1ncn2[C@@H]1O[C@H](CO)[C@@H](O)[C@H]1O`, the Activity with Platelet [3] is recorded as 66%. Also, the inhibition at 300 µM with Platelet [4] was < 50%.

For `CSc1nc(NCCc2ccccc2)c2ncn([C@@H]3O[C@H](CO)[C@@H](O)[C@H]3O)c2n1`, the “inhibition (INH)” value with Platelet [1] and in the assay on Platelet [5] was >50% each time. Further, the IC50 was 36 µM with Platelet [1] and 3 µM with Platelet [5].

For the molecule `CCSc1nc(NCCc2ccc(OC)cc2)c2ncn([C@@H]3O[C@H](CO)[C@@H](O)[C@H]3O)c2n1`, in the assay with Platelet [1], the “inhibition (INH)” value was >50% and it took 89 µM to reach half-maximal inhibition (IC50).

`CCCSc1nc(NCCc2ccccc2)c2ncn([C@@H]3O[C@H](CO)[C@@H](O)[C@H]3O)c2n1`: the “inhibition (INH)” value in the assay with Platelet [1] and in the assay on Platelet [5] was >50% in each case. For the same molecule, the concentration for half-maximal inhibition (IC50) in the assay with Platelet [1] is 52 µM; in the assay on Platelet [5] it was 44 µM.

In the case of `CCCCSc1nc(NCCc2cccc(OC)c2)c2ncn([C@@H]3O[C@H](CO)[C@@H](O)[C@H]3O)c2n1`, the Activity with Platelet [3] worked out at 85%. Further, in the assay with Platelet [4], the inhibition at 300 µM is < 50%.

Turning to `CCCCSc1nc(NCCc2ccccc2)c2ncn([C@@H]3O[C@H](CO)[C@@H](O)[C@H]3O)c2n1`, in the assay on Platelet [1], the “inhibition (INH)” value is on record as >50% and the IC50 turned out to be 59 µM. For the same molecule, in the assay with Platelet [5], the inhibition (INH) was < 50%.

For the molecule `COc1ccc(CNc2nc(SC)nc3c2ncn3[C@@H]2O[C@H](CO)[C@@H](O)[C@H]2O)cc1`, in the assay on Platelet [3], the Activity is listed as 69%. Moreover, the inhibition at 300 µM in the assay on Platelet [4] is < 50%.

For the molecule `CCSc1nc(NCc2ccc(OC)cc2)c2ncn([C@@H]3O[C@H](CO)[C@@H](O)[C@H]3O)c2n1`, the Activity in the assay on Platelet [3] amounted to 74%. Besides, the inhibition at 300 µM in the assay with Platelet [4] was < 50%.

Consider `CCSc1nc(NCCc2cccc(OC)c2)c2ncn([C@@H]3O[C@H](CO)[C@@H](O)[C@H]3O)c2n1`, for which, in the assay with Platelet [1], the “inhibition (INH)” value was >50% and half-maximal inhibition (IC50) was put at 38 µM. For the same molecule, the inhibition (INH) in the assay on Platelet [5] is < 50%.

For the molecule `CCSc1nc(NC(C)c2ccccc2)c2ncn([C@@H]3O[C@H](CO)[C@@H](O)[C@H]3O)c2n1` (some centres not stated), the “inhibition (INH)” value in the assay on Platelet [1] is reported as >50%.

As for `CC(C)Sc1nc(NC2CCCCC2)c2ncn([C@@H]3O[C@H](CO)[C@@H](O)[C@H]3O)c2n1`, in the assay with Platelet [1], the “inhibition (INH)” value was >50%.

As for `CSc1nc(NCc2ccccc2)c2ncn([C@@H]3O[C@H](CO)[C@@H](O)[C@H]3O)c2n1`, the Activity in the assay with Platelet [3] turned out to be 52%. Also, the inhibition at 300 µM in the assay with Platelet [4] is < 50%.

With `CSc1nc(NCc2ccc(C)cc2)c2ncn([C@@H]3O[C@H](CO)[C@@H](O)[C@H]3O)c2n1`, in the assay on Platelet [3], the Activity was determined as 77%. In addition, the inhibition at 300 µM in the assay with Platelet [4] was < 50%.

On to `CCCCCCNc1nc(SCCC)nc2c1ncn2[C@@H]1O[C@H](CO)[C@@H](O)[C@H]1O`, for which, in the assay with Platelet [1], the “inhibition (INH)” value is recorded as >50%.

For the molecule `CCCSc1nc(NCc2ccccc2)c2ncn([C@@H]3O[C@H](CO)[C@@H](O)[C@H]3O)c2n1`, the “inhibition (INH)” value in the assay with Platelet [1] is given as >50%.

For the molecule `CCSc1nc(NC2CCCCC2)c2ncn([C@@H]3O[C@H](CO)[C@@H](O)[C@H]3O)c2n1`, the “inhibition (INH)” value with Platelet [1] is >50%.

On to `CCSc1nc(NCc2ccc(C)cc2)c2ncn([C@@H]3O[C@H](CO)[C@@H](O)[C@H]3O)c2n1`, for which, in the assay with Platelet [3], the Activity was 88%. Besides, in the assay with Platelet [4], the inhibition at 300 µM was < 50%.

`COc1cccc(CCNc2nc(SC)nc3c2ncn3[C@@H]2O[C@H](CO)[C@@H](O)[C@H]2O)c1`: the Activity in the assay with Platelet [3] stood at 71%. In addition, the inhibition at 300 µM in the assay on Platelet [4] is < 50%.

For `OC[C@H]1O[C@@H](n2cnc3c(NCCc4ccccc4)nc(Sc4ccccc4)nc32)[C@H](O)[C@@H]1O`, in the assay on Platelet [3], the Activity amounted to 57%. The inhibition at 300 µM with Platelet [4] is < 50%.

With `CCCSc1nc(NCCc2cccc(OC)c2)c2ncn([C@@H]3O[C@H](CO)[C@@H](O)[C@H]3O)c2n1`, in the assay with Platelet [1], the “inhibition (INH)” value is given as >50% and 69 µM corresponded to half-maximal inhibition (IC50).

In the case of `COc1ccc(CCNc2nc(SC)nc3c2ncn3[C@@H]2O[C@H](CO)[C@@H](O)[C@H]2O)cc1`, in the assay with Platelet [1], the “inhibition (INH)” value is recorded as >50%.

On to `CCCCN(CCCC)c1nc(SCC)nc2c1ncn2[C@@H]1O[C@H](CO)[C@@H](O)[C@H]1O`, for which, in the assay with Platelet [3], the Activity worked out at 77%. For the same molecule, the inhibition at 300 µM in the assay with Platelet [4] was < 50%.

(Values after ChEMBL document CHEMBL2034940, “Synthesis of N6-alkyl(aryl)-2-alkyl(aryl)thioadenosines as antiplatelet agents” (Eur J Med Chem, 2012).)
